Data as given in ChEMBL document CHEMBL1139491 (J Med Chem, 2005).

What was measured:
T47D [1] = test: Tested for cytotoxicity towards T47D cell line (human breast cancer); Not active; type: functional, cell-based
MCF7 [2] = test: Tested for cytotoxicity towards MCF-7 cell line (human breast cancer); Not active; type: functional, cell-based
[3] = molecular target: T1, Aryl hydrocarbon receptor (Oryctolagus cuniculus, UniProt O02747); test: Binding affinity for aryl hydrocarbon receptor (AhR) of rabbit liver cytosol incubated with 0.2 nM [3H]-TCDD; Antagonist
T1 sequence (O02747 whole entry): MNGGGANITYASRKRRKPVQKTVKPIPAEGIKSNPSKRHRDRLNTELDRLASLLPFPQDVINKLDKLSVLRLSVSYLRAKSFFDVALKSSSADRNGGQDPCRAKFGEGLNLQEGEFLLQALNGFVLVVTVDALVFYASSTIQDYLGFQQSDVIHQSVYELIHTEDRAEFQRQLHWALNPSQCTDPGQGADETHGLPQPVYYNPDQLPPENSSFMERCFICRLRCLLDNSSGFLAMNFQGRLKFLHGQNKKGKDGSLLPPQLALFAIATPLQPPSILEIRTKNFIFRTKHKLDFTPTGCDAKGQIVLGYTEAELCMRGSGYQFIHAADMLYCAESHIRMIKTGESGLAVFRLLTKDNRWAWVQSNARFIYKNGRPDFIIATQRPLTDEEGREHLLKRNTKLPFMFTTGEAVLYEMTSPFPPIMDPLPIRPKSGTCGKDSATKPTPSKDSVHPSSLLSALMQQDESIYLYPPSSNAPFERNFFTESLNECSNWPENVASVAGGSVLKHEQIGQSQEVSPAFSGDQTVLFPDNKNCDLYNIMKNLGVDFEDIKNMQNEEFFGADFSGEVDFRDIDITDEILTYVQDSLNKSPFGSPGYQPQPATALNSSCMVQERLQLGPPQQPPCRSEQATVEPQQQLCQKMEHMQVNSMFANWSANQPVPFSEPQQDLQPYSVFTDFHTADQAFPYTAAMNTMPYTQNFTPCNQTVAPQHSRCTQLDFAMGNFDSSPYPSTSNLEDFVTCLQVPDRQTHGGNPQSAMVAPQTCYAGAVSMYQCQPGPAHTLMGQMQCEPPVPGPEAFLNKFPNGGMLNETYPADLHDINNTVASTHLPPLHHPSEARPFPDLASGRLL
In short: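 Rabbit liver cytosol incubated with 0.2 nM [3H]-TCDD plus unlabeled ligand at 12 concentrations spanning 0.1 nM to 1 µM. Competitive displacement measured, and IC50 obtained by iterative curve fitting.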

A549 [4] = test: Tested for cytotoxicity towards A549 cell line (human lung carcinoma); Not active; type: functional, cell-based
Estrogen receptor [5] = molecular target: T2, Estrogen receptor (Homo sapiens, UniProt P03372); test: Binding affinity for estrogen receptor (ER) alpha of MCF-7 cell cytosol incubated with 2 nM [3H]estradiol; type: cell-based
T2 sequence (P03372 whole entry): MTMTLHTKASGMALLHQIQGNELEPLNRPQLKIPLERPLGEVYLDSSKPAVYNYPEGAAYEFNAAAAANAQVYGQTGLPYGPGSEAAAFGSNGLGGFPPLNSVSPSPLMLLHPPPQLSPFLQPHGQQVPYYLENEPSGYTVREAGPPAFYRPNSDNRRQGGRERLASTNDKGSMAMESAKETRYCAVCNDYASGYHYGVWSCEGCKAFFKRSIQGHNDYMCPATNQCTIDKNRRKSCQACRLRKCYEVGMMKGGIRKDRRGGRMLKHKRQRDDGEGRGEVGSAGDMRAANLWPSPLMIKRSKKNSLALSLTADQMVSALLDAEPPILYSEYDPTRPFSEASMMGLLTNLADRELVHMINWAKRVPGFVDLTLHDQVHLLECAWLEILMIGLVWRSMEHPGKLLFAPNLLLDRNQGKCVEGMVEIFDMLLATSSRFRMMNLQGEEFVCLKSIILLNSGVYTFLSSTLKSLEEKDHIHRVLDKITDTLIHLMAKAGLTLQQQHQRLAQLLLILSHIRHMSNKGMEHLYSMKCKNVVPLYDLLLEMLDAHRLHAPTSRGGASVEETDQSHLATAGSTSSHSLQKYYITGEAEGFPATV
In short: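 Cytosol from MCF-7 cells, which express only the ERα isoform, incubated with 2 nM [3H]-estradiol and unlabeled ligand at eight concentrations from 10 nM to 10 µM. IC50 derived by iterative curve fitting, and Ki calculated using a Kd of 0.1 nM.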

Estrogen receptor [6] = molecular target: T2, Estrogen receptor; test: Binding affinity for estrogen receptor (ER) alpha of MCF-7 cell cytosol incubated with 2 nM [3H]estradiol; Agonist; type: cell-based
In short: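 ERα-only cytosol from MCF-7 cells, incubated with 2 nM [3H]-estradiol and eight concentrations (10 nM–10 µM) of unlabelled ligand. IC50 came from iterative curve fitting, and Ki was calculated using Kd 0.1 nM. Agonist status: stimulation of ERE-driven luciferase in MELN reporter cells after 8 h, with or without 1 nM 17β-estradiol; luciferase activity was the read-out.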

MCF7 [7] = test: Tested for cytotoxicity towards MCF-7 cell line (human breast cancer); type: functional, cell-based
T47D [8] = test: Tested for cytotoxicity towards T47D cell line (human breast cancer); type: functional, cell-based
A549 [9] = test: Tested for cytotoxicity towards A549 cell line (human lung carcinoma); type: functional, cell-based

SMILES	Concentration (T47D [1]) [µM]	Concentration (MCF7 [2]) [µM]	Ki [3] [µM]	Concentration (A549 [4]) [µM]	Ki (Estrogen receptor [5]) [µM]	Ki (Estrogen receptor [6]) [µM]	Concentration (MCF7 [7]) [µM]	Concentration (T47D [8]) [µM]	Concentration (A549 [9]) [µM]
FC(F)(F)c1cccc(/C=C\c2cc(Cl)cc(Cl)c2)c1	> 10	> 10	0.019	> 10	> 100				
CCOc1ccc(/C=C/c2cc(OC)cc(OC)c2)cc1			0.005			0.381	< 0.1	< 0.1	< 0.1
CCCCOc1ccc(/C=C/c2cc(OC)cc(OC)c2)cc1			0.02		> 100		> 10	> 10	> 10
Fc1ccc(/C=C\c2cc(F)cc(F)c2)cc1	> 10	> 10	0.063	> 10	> 100				
COc1cccc(/C=C\c2cc(Cl)cc(Cl)c2)c1	> 10	> 10	0.024	> 10	> 100				
Clc1ccc(/C=C/c2cc(Cl)cc(Cl)c2)cc1	> 10	> 10	0.0012	> 10	> 100				
Clc1ccc(/C=C\c2cc(Cl)cc(Cl)c2)cc1			0.013		> 100		< 100	< 100	< 100
COc1ccc(/C=C/c2cc(F)cc(F)c2)cc1	> 10	> 10	0.0092	> 10	> 100				
FC(F)(F)c1cccc(/C=C/c2cc(Cl)cc(Cl)c2)c1	> 10	> 10	0.0068	> 10	> 100				
COc1cccc(/C=C/c2cc(Cl)cc(Cl)c2)c1	> 10	> 10	0.0057	> 10	> 100				
CCCCOc1ccc(/C=C\c2cc(OC)cc(OC)c2)cc1			0.043		> 100				
Oc1ccc(/C=C/c2cc(O)cc(O)c2)cc1 [RESVERATROL]						0.785			
COc1ccc(/C=C/c2cc(OC)cc(OC)c2)cc1 [TRISMETHOXYRESVERATROL]			0.0077			0.261	< 100	< 100	< 100
